Yeast growth inh: reduces growth of yeast BB579 in restrictive medium; inhibition, % at 10 µM; S. cerevisiae BB579 growth, OD615, 48 h; 0.51% of 140,000 active;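 active = inhibition above a set limit, 3 SD over the mean compound inhibition, cut at about 44% in these data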
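System: Saccharomyces cerevisiae DeaD strain BB579, replicative lifespan model yeast | Buffer or medium: Restrictive glucose-based CSMM-D medium | Times: 4 h preincubation and 48 h exposure at 30 °C | Detection: OD615 turbidity measurement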
Efa HMGR inh: inhibitors of class II HMG-CoA reductase from Enterococcus faecalis | purified E. faecalis HMGR, NADPH absorbance 340 nm kinetic | inhibition, % at 10 µM | 0.41% of 190,000 active;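 active = inhibition above a set limit, the median over all tested compounds plus 3 SD, cut at about 9.5% in these data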;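 also: enzyme runs in reverse so mevalonate oxidation gives rising NADPH absorbance; 0% = complete reaction with DMSO and 100% = background rate lacking mevalonate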
RAM inhibit: inhibitors of the yeast RAM network; S. cerevisiae dse1pr::URA3 reporter, 5-FOA growth OD615, 2 d; analog-sensitive cbk1-as2 kinase mutant strain; inhibition, % at 50 µM; 1.8% of 190,000 active;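 active = inhibition above a set limit, 3 SD over mean compound inhibition, cut at about 8.4% in these data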;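 also: 0% = DMSO-only wells with no growth and 100% = 10 µM 1-NA-PP1 full growth; inhibition rescues growth on 5-FOA so higher OD means more RAM inhibition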
Yeast lifespan up: extends the lifespan of yeast | 0.68% of 130,000 active | AID 775 | S. cerevisiae growth with nicotinamide, OD615; deaD strain in restrictive glucose medium | inhibition of the nicotinamide effect, % at 10 µM;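 active = inhibition above a set limit, placed 3 SD over the median of all compounds, cut at about 26% in these data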;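 also: 0% = nicotinamide-treated wells and 100% = cells grown without nicotinamide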
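Material: Modified budding yeast, DeaD strain | Medium: Restrictive glucose medium | Probe or stimulus: 1.5 mM nicotinamide | Dosing: Single dose 10 µM compound, 0.25% DMSO | Times: 48 h at 30 °C | Technique: OD615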
Insulin prom inh: TRM-6 insulin promoter activity inhibition; TRM-6 cells, insulin promoter-eGFP reporter, imaging; reporter expression induced with tamoxifen; inhibition, % at 2 µM; 0.9% of 130,000 active; AID 1273;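 active = inhibition above the mean plus 3 SD, with well images judged a real hit on visual review, cut at about 60% in these data, passing the limit was not always enough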
RAM 5-FOA: RAM network inhibition, efflux-deficient strain. shares compounds with RAM inhibit. 1,200 tested, under 10 active. max inhibition, %. S. cerevisiae efflux-deficient reporter strain, 5-FOA growth OD615, 2 days; call rule not given here;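 also: plate controls were vehicle for no effect and reference inhibitor for full effect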
* hit, by the source's call; / = not tested or not shown. Hits are enriched below; roughly 3.7% of the tested compounds scored in any of these assays.

SMILES	Yeast growth inh	Efa HMGR inh	RAM inhibit	Yeast lifespan up	Insulin prom inh	others
Cc1oc2ccc(OC(=O)N(C)C)cc2c1C(=O)OC(C)C	-11.7	-1.7	0.9	-6.4	48.3
CSc1ccc(CNC(C)C(O)c2ccccc2)cc1 (stereo not given)	/	-5.0	1.4	/	/
CCOC(=O)c1c(-c2ccc(OC)cc2)oc2ccc(OC(=O)N(C)C)cc12	-43.0	-4.9	14.5*	-15.1	/	RAM 5-FOA=1.2
CCN(CC)c1ccc(CNCCc2ccccc2F)cc1	/	1.9	1.2	/	/
CC1COC2N=C(N[N+](=O)[O-])NC2O1 (stereo not given)	/	-2.7	0.6	/	/
